# Screening data deposited in PubChem by The Scripps Research Institute Molecular Screening Center.
# SIAE inh: inhibitors of human sialic acid acetylesterase SIAE; Q9HAT2; SIAE FP-Rh probe binding, fluorescence polarization; inhibition, % at 9.66 µM; actives 0.69% (n = 370,000);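 active = inhibition above a cutoff: mean of compounds within the control limits plus 3 SD of those, cut at about 17% in these data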;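 note: 0% = plate median of compound wells and 100% = probe without SIAE protein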
# TCR-CD3 inh: human TCR-CD3 binding inhibition; actives 0.37% (n = 360,000); inhibition, % at 9.4 µM; TAMRA-labeled TCR probe fluorescence, biochemical; in the data active = inhibition above about 19%;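 note: recombinant mutant TCR 2C K166C tagged with TAMRA read by polarization; 0% = receptor in buffer alone and 100% = receptor with positive control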
# PRMT1 FP inh: blocks human protein arginine methyltransferase 1 | Q99873 | recombinant PRMT1, activity-based probe fluorescence polarization | inhibition, % at 2.79 µM | actives 1.3% (n = 370,000) | AID 652257;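 active = inhibition above about 21% made by adding two undisclosed values, limit read from the data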
# Target sequence (Q99873 whole entry, looked up): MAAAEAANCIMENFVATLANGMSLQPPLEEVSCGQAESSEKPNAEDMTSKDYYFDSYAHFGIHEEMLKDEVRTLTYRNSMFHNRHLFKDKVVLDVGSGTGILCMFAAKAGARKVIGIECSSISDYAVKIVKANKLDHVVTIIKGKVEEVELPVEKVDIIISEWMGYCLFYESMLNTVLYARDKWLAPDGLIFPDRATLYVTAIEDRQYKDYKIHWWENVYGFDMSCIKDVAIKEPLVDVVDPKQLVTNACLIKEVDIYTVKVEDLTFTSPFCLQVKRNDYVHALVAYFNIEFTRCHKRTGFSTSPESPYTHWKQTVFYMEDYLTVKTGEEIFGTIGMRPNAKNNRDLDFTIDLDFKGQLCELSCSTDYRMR
# HTRA1 inh: blocks human HTRA1 serine peptidase; Q92743; recombinant HTRA1, FP-rhodamine activity-based probe, fluorescence polarization; inhibition, % at 5.96 µM; actives 0.5% (n = 340,000); in the data active = inhibition above about 36%;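 note: 0% = enzyme with DMSO and 100% = wells lacking enzyme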
# rCAG binder: binds r(CAG) RNA repeats. r(CAG) RNA repeat, TO-PRO-1 dye displacement fluorescence. inhibition, % at 3 µM. actives 1.3% (n = 370,000);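 active = inhibition above the plate cutoff, the mean of all test compounds on that plate plus 3 SD, cut at about 35% in these data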;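 note: 0% = DMSO alone and 100% = 100 µM mitoxantrone as full dye displacement; higher means more dye released from RNA so lower well fluorescence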
# mABHD4 FP: inhibits mouse alpha/beta hydrolase domain 4 | purified mABHD4, FP-Rh probe fluorescence polarization | Q8VD66 | actives 0.54% (n = 370,000) | inhibition, % at 8.92 µM | AID 720543;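 active = inhibition exceeding the mean over every tested compound plus 3 SD, cut at about 30% in these data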;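 note: 0% = plate median of compound wells and 100% = S159A mutant with DMSO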
#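 Test system: mouse ABHD4 enzyme, wild type. Reagent: FP-Rh fluorescent activity-based probe, added after compound pre-incubation. Timing: pre-incubation 45 min, probe exposure 60 min, at 25 °C. Technique: FP readout, ex 525 nm / em 598 nm. Benchmarks: high control S159A mutant with DMSO, low control median of compound wells.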
# rCAG binder conf: r(CAG) RNA repeat binding, confirmation; shares compounds with rCAG binder; TO-PRO-1 dye displacement fluorescence; inhibition, % at 3 µM; actives 70% (n = 4,300); AID 652065;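 active = inhibition above a per-plate cutoff, the mean inhibition of sample wells plus 3 SD, cut at about 35% in these data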;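 note: loss of TO-PRO-1 fluorescence as compound displaces dye from 1x1 AA loop RNA; 0% = DMSO only wells and 100% = 100 µM mitoxantrone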
# dCAG dye counter: counter-screen for rCAG RNA binders: DNA CAG dye complex inhibitors; d(CAG) DNA oligo TO-PRO-1 dye displacement, fluorescence; inhibition, % at 3 µM; shares compounds with rCAG binder; actives 94% (n = 4,300);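 active = inhibition above its plate's cutoff, the mean test-well inhibition plus 3 SD, cut at about 4.8% in these data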;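 note: 0% = DNA dye mix with DMSO and 100% = 100 µM mitoxantrone; hits displace the dye from DNA and so lower well fluorescence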
# * hit, by the source's call; nt = no result given. An excerpt weighted towards active compounds, which were near 3.5% of everything screened.
SMILES,SIAE inh,TCR-CD3 inh,PRMT1 FP inh,HTRA1 inh,rCAG binder,mABHD4 FP,rCAG binder conf,dCAG dye counter
COC(=O)[C@H](C(C)C)N(Cc1cn(Cc2ccc(C)cc2)nn1)S(=O)(=O)c1ccc(F)cc1Br,4,nt,-7,nt,1,-3,nt,nt
Cc1cccc(C)c1-n1c(SCC(=O)Nc2ccc(C(=O)O)cc2)nnc1-c1cccc(S(=O)(=O)N(C)C)c1,-5,7,-3,0,38*,-26,29,4
CC(=O)C1=C(O)C(=Cc2ccccc2)OC1=O,-35,-19,1,-15,36*,-32,19,6.6*
COc1cc(NC(=O)c2ccccn2)ccc1NC(=O)c1ccccc1Cl,-4,nt,-2,nt,nt,-2,nt,nt
O=C(C=Cc1ccccc1O)c1ccccc1O,-8,-1,0,-14,4,-19,nt,nt
CC(C)=CCC/C(C)=C/Cc1c(O)ccc(C(=O)/C=C/c2ccc(O)cc2)c1O,-27,1,0,-21,68*,-42,39*,24*
COc1cc(NS(=O)(=O)c2ccc(NC(=O)COc3ccc(C)cc3C)cc2)nc(OC)n1,-3,2,0,-12,45*,0,46*,14*
Cc1cc(NS(=O)(=O)c2ccc(NC(=O)c3cc(-c4ccccc4Cl)nc4ccccc34)cc2)no1,-6,5,1,-58,75*,-43,72*,39*
Nc1[nH]n(-c2ccccc2)c(=O)c1N=Nc1ccccc1[N+](=O)[O-],3,6,-3,19,11,13,nt,nt
Cc1ccc(N2C(=O)c3ccccc3C2C(=O)c2cc(C)ccc2O)cc1 (stereo unspecified),-9,3,17,-17,6,11,nt,nt
O=[N+]([O-])c1ccc(-c2nc(Nc3ccc(O)cc3)c3ccccc3n2)cc1,14,-1,6,11,37*,5,21,10*
O=C(NC1=C(Nc2ccc(Cl)cc2)C(=O)c2ccccc2C1=O)c1ccccc1,-11,-6,0,19,1,16,nt,nt
COCCNC(=O)C(=O)NNS(=O)(=O)c1ccc(Cl)cc1,-3,-4,4,-11,0,6,nt,nt
CCCC[C@@H]1C=C(C(=O)O)[C@H](c2ccc(Cl)cc2)N1S(=O)(=O)c1ccc(C)cc1,4,-1,-1,-11,58*,-1,54*,20*
COc1ccc(Cl)cc1NC(=S)NNC(=O)c1cccs1,0,-3,-7,-9,36*,14,34,9.6*
Fc1ccc(NC(=S)N2CCN(c3cccc(C(F)(F)F)c3)CC2)cc1,2,2,5,-9,0,3,nt,nt
N#C/C(=N\Nc1ccc(S(=O)(=O)N2CCc3ccccc32)cc1)C(N)=S,12,-2,1,6,85*,19,62*,27*
NC(COCc1ccccc1)c1csc(NC(=O)Nc2cccc(C(F)(F)F)c2)n1 (stereo unspecified),10,3,0,nt,43*,8,30,5.1*
Cc1ccc(S(=O)(=O)N2[C@@H](c3ccc(Br)cc3)C(C(=O)O)=CC[C@H]2c2cccs2)cc1,-3,-3,0,-11,74*,1,66*,29*
CCOc1ccc(N2C(=O)CC(Sc3ncccn3)C2=O)cc1 (stereo unspecified),3,7,4,5,-3,4,nt,nt
C=CCN1[C@@H](C)COc2cc(N3CCSCC3)ccc2S1(=O)=O,-6,nt,3,nt,0,-6,nt,nt
CCOC(=O)N1CCN(C(=O)C[C@@H]2C(=O)N(Cc3ccc(OC)cc3)C3=CCN(C(=O)OC(C)(C)C)C[C@]32C(=O)OCC)CC1,-2,nt,3,nt,2,-5,nt,nt
COc1cc(/C=C/C(=O)O)cc(OC)c1OC,7,6,2,1,2,-1,nt,nt
COc1cccc(Sc2nc(-c3ccccc3)ncc2S(C)(=O)=O)c1,-5,4,1,-9,4,0,nt,nt
Cc1nc(N2CCN(Cc3nc4ccccc4[nH]3)CC2)c2oc3ccccc3c2n1,-2,-2,4,-13,6,-9,nt,nt
SMILES,SIAE inh,TCR-CD3 inh,PRMT1 FP inh,HTRA1 inh,rCAG binder,mABHD4 FP,rCAG binder conf,dCAG dye counter
CCCCCCCCN1C(=O)[C@@H](CC(=O)N2CCC(c3ccccc3)CC2)C[C@@]2(C(=O)OC)C1=C[C@H](C(C)C)O[C@@H]2C1CC1,2,nt,4,nt,18,8,nt,nt
N#CCc1ccc(OC[C@@H](O)CN2CCC(C(O)(c3ccccc3)c3ccccc3)CC2)cc1,0,nt,-4,nt,2,5,nt,nt
CSc1nnc(NC(=O)c2nc(S(=O)(=O)Cc3cccc(C)c3)ncc2Cl)s1,5,1,7,6,37*,3,25,4.5*
O=C(CNS(=O)(=O)c1cccs1)N1CCN(c2ncccn2)CC1,2,nt,-2,nt,2,3,nt,nt
Nn1c(SCC(=O)NC2CCCCC2)nnc1-c1cc(-c2ccc(F)cc2)n[nH]1,-2,nt,1,nt,2,3,nt,nt
CCOc1ccc(NC(=O)Nc2nc(SCC)ns2)cc1,0,3,0,-21,65*,-4,31,18*
CCCCc1cccc2[nH]cc(C)c12,7,nt,1,nt,6,-2,nt,nt
CCOC(=O)c1c(NC(=O)CSc2ccccc2C(=O)O)sc(C)c1C,-11,6,1,-10,40*,2,41*,13*
C(#Cc1ccccc1)C[N+]1(CC#Cc2ccccc2)CCCC1,-2,6,-2,3,4,-6,nt,nt
Cc1oc2c(cc(NS(=O)(=O)c3ccc(C(C)C)cc3)c3ccccc32)c1C(=O)O,0,-5,4,-22,54*,9,63*,28*
Cc1ccccc1/C=N/Nc1nc2ccccc2[nH]1,1,-5,3,2,3,16,nt,nt
O=C(O)CN1C(=O)/C(=C/C=C/c2ccccc2)SC1=S,6,5,8,0,7,1,nt,nt
CC(=O)N1CCN(CC(=O)c2ccc(Br)cc2)CC1,-7,-2,0,11,2,2,nt,nt
O=C(O)COc1ccccc1/C=C1\SC(=Nc2ccc(F)cc2)N(c2ccc(F)cc2)C1=O,-10,1,3,-9,40*,-1,65*,24*
